Here are results for one molecule from paper PMC9394215 (Journal for Immunotherapy of Cancer, 2022).

The target in one series is T1, human CD39 (Homo sapiens, UniProt P49961).
T1 sequence (P49961 1-510): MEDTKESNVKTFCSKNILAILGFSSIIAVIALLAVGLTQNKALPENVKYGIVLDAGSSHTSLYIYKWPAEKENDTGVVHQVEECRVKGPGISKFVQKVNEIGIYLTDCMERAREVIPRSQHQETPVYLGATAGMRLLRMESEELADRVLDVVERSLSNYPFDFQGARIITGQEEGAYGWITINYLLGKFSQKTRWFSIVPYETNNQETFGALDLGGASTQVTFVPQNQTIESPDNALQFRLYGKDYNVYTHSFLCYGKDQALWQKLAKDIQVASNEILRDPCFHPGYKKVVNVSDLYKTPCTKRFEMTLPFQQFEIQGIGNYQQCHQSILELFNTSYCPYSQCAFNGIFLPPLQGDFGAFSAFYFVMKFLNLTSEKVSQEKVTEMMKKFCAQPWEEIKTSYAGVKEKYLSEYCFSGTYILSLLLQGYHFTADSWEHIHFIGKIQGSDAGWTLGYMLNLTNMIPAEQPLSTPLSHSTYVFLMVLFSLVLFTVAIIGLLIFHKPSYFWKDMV
The series is described as follows: CE-UV. In kind it is biochemical. Summed up: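 Recombinant human CD39 (COS-7 membranes) was incubated with test compound (0.1–300 µM) and 100 µM ATP. Buffer: 10 mM HEPES, 2 mM CaCl2, 1 mM MgCl2, pH 7.4; 30 min at 37°C. Reactions were stopped by heating 10 min at 90°C. ATP, ADP and AMP were separated by capillary electrophoresis with UV detection.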

The conditions of series [1]: patients, peroral; cited from earlier work.
The conditions of series [2]: ref 61 62; cited from earlier work.
A further series has as its target T2, NPP4 (Homo sapiens, UniProt Q9Y6X5).
T2 sequence (Q9Y6X5 16-407 limits assumed): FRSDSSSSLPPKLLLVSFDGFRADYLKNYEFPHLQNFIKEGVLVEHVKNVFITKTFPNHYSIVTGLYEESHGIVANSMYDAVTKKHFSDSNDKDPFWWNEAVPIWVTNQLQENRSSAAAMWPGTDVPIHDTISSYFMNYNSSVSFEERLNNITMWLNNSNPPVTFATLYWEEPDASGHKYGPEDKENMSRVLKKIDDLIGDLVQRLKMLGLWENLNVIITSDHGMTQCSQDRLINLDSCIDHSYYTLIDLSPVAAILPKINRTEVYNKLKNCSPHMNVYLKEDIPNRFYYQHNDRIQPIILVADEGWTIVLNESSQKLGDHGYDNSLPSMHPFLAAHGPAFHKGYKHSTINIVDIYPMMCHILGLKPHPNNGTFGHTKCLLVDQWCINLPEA
In words: NPP4 assay. It is filed as biochemical. Summed up:
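Purified soluble NPP4 (1200 ng, Sf9-expressed) was incubated with 50 µM test compound, 2% DMSO and 300 µM diadenosine tetraphosphate. Buffer: 10 mM HEPES, 2 mM CaCl2, 1 mM MgCl2, pH 8.0; 90 min at 37°C with shaking. The reaction was heat-stopped (90°C, 5 min) and chilled on ice. Product ATP was quantified by capillary electrophoresis.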

The test system of a further series is melanoma (MaMel65) cells. In words: Extracellular eATP hydrolysis on live melanoma cells. In kind it is cell-based, human. As to conditions: 1, 10, 100 µM, significant at 10 µM, 20 µM eATP.
The target of another series is T3, NPP5 (Homo sapiens, UniProt Q9UJA9).
T3 sequence (Q9UJA9 25-431 limits assumed): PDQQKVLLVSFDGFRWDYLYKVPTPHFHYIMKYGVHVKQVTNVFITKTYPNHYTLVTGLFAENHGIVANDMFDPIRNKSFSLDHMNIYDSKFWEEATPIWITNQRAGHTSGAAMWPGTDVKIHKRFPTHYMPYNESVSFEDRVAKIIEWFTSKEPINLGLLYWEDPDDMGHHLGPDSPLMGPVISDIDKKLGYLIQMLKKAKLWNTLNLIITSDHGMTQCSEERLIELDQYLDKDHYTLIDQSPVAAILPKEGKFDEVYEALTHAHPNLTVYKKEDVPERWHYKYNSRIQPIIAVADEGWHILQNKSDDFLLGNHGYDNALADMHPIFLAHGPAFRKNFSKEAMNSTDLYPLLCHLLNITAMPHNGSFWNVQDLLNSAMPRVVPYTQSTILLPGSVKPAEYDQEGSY
The series is described as follows: NPP5 assay. In kind it is biochemical. Summed up:
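Either CD38 (5 ng) or NPP5 (250 ng) was mixed with 50 µM test compound and 100 µM NAD+ as substrate. For CD38 the reaction buffer was 10 mM HEPES, pH 7.4.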

The target in a further series is T4, NTPDase8 (Homo sapiens, UniProt Q5MY95).
T4 sequence (Q5MY95 1-495): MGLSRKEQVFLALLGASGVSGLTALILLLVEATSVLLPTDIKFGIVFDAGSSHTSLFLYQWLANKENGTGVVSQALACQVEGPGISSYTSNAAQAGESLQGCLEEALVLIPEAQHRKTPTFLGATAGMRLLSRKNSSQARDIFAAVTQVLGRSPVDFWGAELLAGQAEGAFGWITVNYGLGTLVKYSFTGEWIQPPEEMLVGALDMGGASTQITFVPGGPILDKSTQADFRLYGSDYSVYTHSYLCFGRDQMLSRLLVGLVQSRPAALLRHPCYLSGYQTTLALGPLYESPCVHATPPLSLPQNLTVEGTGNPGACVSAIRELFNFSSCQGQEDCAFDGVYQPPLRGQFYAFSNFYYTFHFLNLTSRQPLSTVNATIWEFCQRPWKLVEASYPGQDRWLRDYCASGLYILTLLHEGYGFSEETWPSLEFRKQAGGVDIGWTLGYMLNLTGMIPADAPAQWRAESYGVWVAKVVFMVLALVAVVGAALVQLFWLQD
In words: Malachite green assay, NTPDase8 in COS-7 cell membranes. It is filed as biochemical. Summed up:
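Human NTPDase2, -3 or -8 was expressed in COS-7 membranes (ca. 100 ng protein, adjusted for 10–20% substrate conversion). Enzyme was preincubated 5 min at 37°C with test compound (50 µM single point, or 0.1–300 µM for curves). It was then incubated 15 min at 37°C with 100 µM ATP in HEPES/CaCl2/MgCl2, pH 7.4, ≤2% DMSO. Malachite green absorbance at 600 nm was corrected by a denatured-enzyme blank; n=3.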

The mark [3] stands for this setting: read-out: % inhibition at 50 µM.

As to `Cc1cc(Nc2ncc(Cl)c(Nc3ccccc3S(=O)(=O)C(C)C)n2)c(OC(C)C)cc1C1CCNCC1` [ceritinib, Ceritinib], the IC50 (usually the concentration needed to halve the response being measured) was 13.7 ± 0.6 µM on human CD39, > 50 µM at NPP4, > 50 µM at NPP5 and 20.3 ± 1.5 µM on NTPDase8. The maximum plasma levels entry in series [1] is given as “up to 1.4 µM”. Also, the brain permeation result in series [2] is “some brain permeation”. Further, the inhibition (as a rule, how much of the control response was suppressed) at 50 µM at NPP4 (setting [3]) turned out to be 15%; on NPP5 (setting [3]), 1%. In the series on melanoma (MaMel65) cells, the “inhibition of hydrolysis of eATP added to live cells” value is “concentration-dependent inhibition”.
